# UPR CHOP act = activators of apoptotic arm of unfolded protein response (CHOP); CHO-CHOP luciferase reporter, UPR activation, luminescence; percent of tunicamycin response over DMSO baseline; activation, % at 10 µM; 0.34% of 330,000 active; AID 449763;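 active means at 10 µM dose, activation of 40% or more, normalized to positive control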;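 further: 100% = tunicamycin at 10 µg/mL and 0% = DMSO alone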
#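 Dosing – one dose, 10 µM in 0.5% DMSO · System – CHO-CHOP cells, stable luciferase reporter of PERK-eIF2a-CHOP signalling · Input – 500 cells/well · Control set – tunicamycin 10 µg/mL final as positive, DMSO-only wells as negative · Timing – 6 h compound treatment, 37 °C · Measure – % activation vs tunicamycin · Technique – luminescence read with Steady-Glo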
# UPR XBP1 act = adaptive UPR (XBP1) activation; CHO-XBP1 luciferase reporter, IRE1-XBP1 UPR activation, luminescence; percent of tunicamycin response, DMSO as zero; activation, % at 20 µM; 0.33% of 330,000 active; AID 463104;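 active means versus positive control, 20 µM dose yields 30% or more activation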;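 further: 100% = tunicamycin at 10 µg/mL and 0% = DMSO only wells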
#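 Assay system: IRE1-XBP1 luciferase reporter CHO line. Input: 1000 cells/well. Buffer or medium: F12 with 10% serum. Doses: 20 µM, 1% DMSO. Times: overnight seeding at 37 °C, 6 h compound treatment at 37 °C. Technique: Steady-Glo luciferase glow luminescence, 10 min after reagent addition.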
# B2AR ag = activates human beta-2 adrenergic receptor causing internalization; response, % (no concentration beside the values); 0.43% of 340,000 active; Am2.2-beta2AR cells, FAP receptor internalization, flow cytometry;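 active means response above a set limit, near 3 SD of response in nonfluorescent compounds, cut at about 42% in these data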
# Target sequence (P07550 whole entry, looked up): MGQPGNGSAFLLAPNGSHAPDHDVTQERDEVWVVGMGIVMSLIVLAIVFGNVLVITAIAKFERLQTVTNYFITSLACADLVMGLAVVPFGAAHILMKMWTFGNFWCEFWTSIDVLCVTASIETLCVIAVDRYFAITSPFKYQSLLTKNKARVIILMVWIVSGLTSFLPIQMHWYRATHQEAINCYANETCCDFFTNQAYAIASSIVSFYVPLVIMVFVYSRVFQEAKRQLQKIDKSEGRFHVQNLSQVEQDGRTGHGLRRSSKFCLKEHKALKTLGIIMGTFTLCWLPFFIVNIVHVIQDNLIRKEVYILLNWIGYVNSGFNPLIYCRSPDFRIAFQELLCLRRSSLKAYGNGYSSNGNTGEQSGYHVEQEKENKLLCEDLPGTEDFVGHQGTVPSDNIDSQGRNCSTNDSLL
# VLA-4 inh = inhibition in a human VLA-4 binding assay; inhibition, % (about 7 µM as worked out from the volumes in the protocol); 0.2% of 330,000 active; VLA-4 expressing cells, ligand binding flow cytometry; in the data active means inhibition above about 50%
# CHOP inh = blocks CHOP induction under ER stress. CHO-K1 CHOP-promoter luciferase, tunicamycin-induced, 15-18 h. inhibition, % at 10 µM. 3.8% of 220,000 active;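 active means compounds that reduced the stress-induced luciferase reporter signal by more than about 70% of percent inhibition, limit read from the data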;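 further: 0% = tunicamycin plus vehicle and 100% = wells without tunicamycin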
# The depositor's hits bear a star; i = inactive; x = no result shown. The full list was thinned out, with hits kept by preference.
SMILES,UPR CHOP act,UPR XBP1 act,B2AR ag,VLA-4 inh,CHOP inh
CCOC(=O)[C@@H](C)N(C(=O)OC(C)(C)C)S(=O)(=O)N(Cc1ccccc1)[C@H](C(=O)OC)C(C)C,x,x,12,x,x
O=C(N/C=N/OCc1ccc(Cl)cc1Cl)NOCc1ncc(C(F)(F)F)cc1Cl,3,-1,-7,4,95*
CCOc1ccc(-n2c(SC)nc3c(c2=O)SCC3)cc1,3,0,-10,-1,37
CC1(C)NC(=O)N(CC(=O)OCC(=O)Nc2cc(S(=O)(=O)N3CCCCC3)ccc2Cl)C1=O,1,-1,5,5,79*
O=C1Nc2ccccc2/C1=C\c1cccn1-c1ccc(OC(F)(F)F)cc1,0,-2,2,-18,93*
COc1ccc(NS(=O)(=O)c2cc3c4c(c2)CCN4C(=O)CC3)c(OC)c1,1,-2,-15,x,x
COCCn1c(=NC(=O)c2cc(Cl)sc2Cl)sc2cc(S(N)(=O)=O)ccc21,2,8,-13,-10,81*
O=C(/C=C/Nc1ccccc1Br)c1ccccn1,-11,-14,-10,2,88*
Fc1ccc(NC(=S)NCCc2ccc(Cl)cc2)cc1,4,1,5,15,25
CN(C)S(=O)(=O)c1ccc(C(=O)OCc2nnc(-c3ccccc3)o2)cc1,1,1,1,0,-12
CCN=C1S/C(=C\c2ccc(-c3cccc(C(=O)O)c3)o2)C(=O)N1CC,4,8,7,-2,24
CC(C)(C)NC(=O)COc1coc(CN2CCN(C(=O)c3ccco3)CC2)cc1=O,0,-4,0,2,x
COc1ccc(C(=O)Nc2cc3c(cc2OC)CCCC3)cc1Br,2,-2,-10,0,82*
O=C1CC(c2ccco2)CC(O)=C1C=Nc1ccc(Br)cc1 (centres undefined),24,22,14,9,87*
O=S(=O)(N/N=C\c1cn(-c2ccccc2)nc1-c1ccccc1)c1ccccc1,3,2,-16,20,96*
CCOc1ccc(/C=C2\SC(N3CCc4ccccc4C3)=NC2=O)cc1,3,-1,68*,14,20
CCc1ccc2[nH]c(=O)c(CN(Cc3ccccc3OC)Cc3nnnn3Cc3ccco3)cc2c1,7,0,13,-4,74*
Cc1cc2c(cc1C)CSC(c1ccc(O)cc1)SC2,-1,-1,-4,22,90*
COC(=O)CNc1nc(Cl)nc(Nc2ccc(C)cc2)n1,-1,0,8,2,-6
O=C(c1cccs1)N1CCN(c2cc(Cl)ccc2Cl)CC1,0,1,8,12,x
NS(=O)(=O)c1ccc(NC(=S)N2CCN(Cc3ccc(Cl)c(Cl)c3)CC2)cc1,-1,-3,0,12,32
CCOc1ccc(NC(=O)CN2C(=O)S/C(=C/c3cccn3C)C2=O)cc1,3,-4,1,5,-7
COc1ccccc1N(CC(=O)NCCN1CCOCC1)S(=O)(=O)c1ccc(C)cc1,-1,0,0,12,x
O=C(Nc1ccc(-n2ccc(C(F)(F)F)n2)cc1)Nc1cccc(Cl)c1,16,9,19,4,59
O=C1NC(=O)/C(=C\c2ccc(OCc3cccc([N+](=O)[O-])c3)cc2)N1,4,6,12,5,76*
SMILES,UPR CHOP act,UPR XBP1 act,B2AR ag,VLA-4 inh,CHOP inh
CCCOC(=O)COC(=O)c1ccccc1NC(=O)c1ccccc1,-3,-1,0,3,63
C=C(C)C1CC=C(C)/C(=N/NC(=O)COc2ccc(Cl)cc2)C1 (centres undefined),-1,4,-18,3,86*
CC(C)(CC(=O)N1CCN(c2ccc(Cl)cc2)CC1)CC1=NS(=O)(=O)c2ccccc2N1,6,2,1,21,71*
COc1ccccc1C(CNC(=O)c1ccc(S(=O)(=O)N2CCCCC2)cc1)N(C)C (centres undefined),5,0,0,0,x
O=C(NC(=S)Nc1ccc(NC(=O)c2cccs2)cc1)c1ccco1,3,0,-18,23,19
CC1CCCCC1NC(=O)c1c(O)nc2ccccn2c1=O (centres undefined),5,1,11,3,x
Cc1ccc(C)c(/C=C/C(=O)c2ccccc(=O)c2O)c1,x,x,9,-4,93*
O=C(CCSc1ccccc1)NC(=O)COC(=O)C1CCCCC1,0,-1,-2,3,70*
CC(C)(O)C#Cc1ccc([C@@H]2C[C@H]3CN(c4ccccc4)C(=O)[C@]34CCCN24)s1,-2,-2,-8,-3,95*
COc1ccc(S(=O)(=O)Nc2ccc(C(N)=O)cc2)cc1C(=O)N1CCCCCC1,0,8,2,-16,x
CN(C)S(=O)(=O)Nc1cc(Cl)cc(Cl)c1,2,-4,-6,10,12
N#Cc1c(SCC(N)=O)nc(-c2ccccc2)c2c1CCCC2,-2,-6,2,-13,27
O=C1NN=C(c2ccc(Br)cc2)CC1c1ccc(Cl)cc1 (centres undefined),1,0,-3,12,91*
O=C(Nc1cnccn1)Nc1ccc(Cl)cc1Cl,2,4,0,5,78*
COc1ccc(-n2c(C)nc(N)c2C(=O)c2ccccc2)cc1,0,-1,4,14,-12
COc1ccc(-c2ccc(C#N)c(OC)n2)cc1,1,-1,-7,13,35
CC/C(=N\Nc1ccc([N+](=O)[O-])cc1[N+](=O)[O-])c1ccc(O)cc1,1,-4,-8,-8,x
Cc1cccc(OCc2nnc(SC(C)C(=O)Nc3ccc(N4CCOCC4)cc3)o2)c1 (centres undefined),1,-4,8,5,x
CN(C)CCCN(C(=O)c1ccc(S(=O)(=O)N2CCCC2)cc1)c1nc2ccc(Br)cc2s1,4,15,18,-9,x
COc1ccc(CNn2c(C)nc3ccccc3c2=O)cc1,0,4,-11,-6,17
O=C(O)CN1C(=O)/C(=C/C=C/c2ccccc2)SC1=S,-2,-1,9,3,-10
N#C/C(=C\c1ccc(O)c(O)c1)C(=O)NCCCc1ccccc1,151*,5,-5,-5,-3
Cc1ccc(NC(=O)CN2CCCCCC2)c(Br)c1,x,x,7,x,75*
CC(=O)Nc1ccc(NC(=O)c2ccc(NS(=O)(=O)c3cc(C(C)(C)C)cc(C)c3C)cc2)cc1,1,-2,0,6,76*
CC(=O)Nc1sc(C)c(C)c1C(=O)OC(C)C,1,-1,-5,-18,5
O=C(O)c1ccc(N/N=C/c2ccc3c(c2)OCO3)cc1,-9,-10,-5,0,93*
Cc1ccc(NC(=O)c2cccc(NC(=O)CC3SC(N4CCCCC4)=NC3=O)c2)nc1 (centres undefined),1,2,-10,0,x
C=CCn1c(=NC(=O)c2ccco2)sc2cc(C(=O)OCC)ccc21,3,0,-16,8,84*
CCn1c(SCC(=O)Nc2ccc3c(c2)oc2ccccc23)nnc1-c1ccc(N)cc1,7,0,-1,-2,95*
